Measured values pooled from the literature.
Protocols differ between the studies behind these lines.
Target: Cannabinoid receptor 1 (CNR1, Homo sapiens, UniProt P21554)

Structure (SMILES) | test | setting | quantity | result
CCCCCc1cc2c(c(O)c1C(=O)O)C1C=C(C)CCC1C(C)(C)O2 (centres unmarked) | ligand displacement, radioligand | cell membranes | Ki | 1290 nM
CCOC(=O)[C@](CC)(CCC[S+]([O-])CCOCCOCCNC(=O)OC(C)(C)C)NC(=O)c1ccc(C2CC2)c(Cc2ccc(F)cc2)n1 (some centres unmarked) | ligand displacement, radioligand | cell membranes | Ki | 326 nM
C/C(N)=N\C(=N/S(=O)(=O)c1ccc(C(F)(F)F)cc1)N1C[C@H](c2ccccc2)C(c2ccc(Cl)cc2)=N1 | ligand displacement, radioligand |  | Ki | 1.2 nM
CCOC(=O)C(CCCOC)NC(=O)c1ccc(C2CC2)c(Cc2ccc(F)cc2)n1 (centres unmarked) | ligand displacement, radioligand | cell membranes | Ki | 99 nM
Cc1c(C(=O)N2CCC(C(N)=O)(c3ccccc3)CC2)nn(-c2ccc(Cl)cc2Cl)c1-c1ccc(Cl)cc1 | calcium signal, antagonist |  | Kb | 0.4 nM
CCCCC/C=C\C/C=C\C/C=C\C/C=C\CCCC(=O)NCCCl | ligand displacement, radioligand | cell membranes | Ki | 0.74 nM
Cc1ccc(OC(C)(C)C(=O)N[C@@H](C)[C@@H](Cc2ccc(OCCF)cc2)c2cccc(C#N)c2)nc1 | ligand displacement, radioligand |  | Ki | 0.1 nM
CCCCCn1nc(C(=O)N[C@H](C(N)=O)C(C)C)c2ccccc21 | calcium signal, agonist |  | EC50 | 3.63 nM
CCCCCc1cc(O)c(C/C=C(\C)CCC2OC2(C)C)c(O)c1 (centres unmarked) | ligand displacement, radioligand | cell membranes | Ki | > 10000 nM
CCCCCn1cc(C(=O)C2C(C)(C)C2(C)C)c2ccccc21 | GTPγS binding, agonist, radiometric | cell membranes | EC50 | 98 nM
CCOC(=O)C(CC)(CCCSCCOCCOCCOCCOCCNC(=O)OC(C)(C)C)NC(=O)c1ccc(C2CC2)c(Cc2ccc(F)cc2)n1 (centres unmarked) | ligand displacement, radioligand | cell membranes | Ki | 731 nM
CCCCCc1cc(O)c(C/C=C(\C)CCC=C(C)C)c(O)c1C(=O)O | ligand displacement, radioligand | cell membranes | Ki | 4530 nM
CCOC(=O)C(CC)(CCCSCCOCCOCCNc1ccc([N+](=O)[O-])c2nonc12)NC(=O)c1ccc(C2CC2)c(Cc2ccc(F)cc2)n1 (racemic) | cAMP, agonist |  | EC50 | 600 nM
CCCc1cc(O)c2c(c1)OC(C)(C)[C@@H]1CCC(C)=C[C@@H]21 | ligand displacement, radioligand | cell membranes | Ki | 22 nM
